Laboratory results from ChEMBL document CHEMBL1154249, “Semisynthesis and biological evaluation of abietane-type diterpenes. Revision of the structure of rosmaquinone” (J Nat Prod, 2009).
Values after ≈ are worked out from the molar mass of the structure shown.

Experiments:
Staphylococcus aureus = assay: Antibacterial activity against Staphylococcus aureus ATCC 6538 after 24 hrs by broth dilution assay; assay type: functional; conditions: Staphylococcus aureus, ATCC 6538, 24 h; read-out: MIC
[1] = test system: Staphylococcus epidermidis; assay: Antibacterial activity against Staphylococcus epidermidis ATCC 14990 after 24 hrs by broth dilution assay; assay type: functional; conditions: Staphylococcus epidermidis, ATCC 14990, 24 h; read-out: MIC
In short: (§1)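 Microdilution in nutrient broth at 37 °C, about (1-5) × 10^5 cfu/mL inoculum, compounds in DMSO (≤1% v/v, matched DMSO controls), in triplicate. Growth followed by OD550. Wells without visible growth after 24 h on a rotary shaker were subcultured in duplicate onto nutrient agar and colonies counted after overnight incubation. MIC is the lowest concentration inhibiting growth at 24 h.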

Bacillus subtilis = assay: Antibacterial activity against Bacillus subtilis ATCC 6051 after 24 hrs by broth dilution assay; assay type: functional; conditions: Bacillus subtilis, ATCC 6051, 24 h; read-out: MIC
Bacillus cereus = assay: Antibacterial activity against Bacillus cereus ATCC 21772 after 24 hrs by broth dilution assay; assay type: functional; conditions: Bacillus cereus, ATCC 21772, 24 h
Candida albicans = assay: Antibacterial activity against Candida albicans CECT 170 after 24 hrs by broth dilution assay; assay type: functional; conditions: CECT 1039, 24 h, in the assay text read “CECT 1039” for “CECT 170”
In short: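 Yeast grown in Sabouraud liquid medium at 37 °C. Microdilution in triplicate, about (1-5) × 10^5 cfu/mL, DMSO ≤1% v/v with matched controls. OD550 followed. Clear wells at 24 h were plated in duplicate on Sabouraud agar and counted after overnight incubation. MIC is the lowest concentration inhibiting growth.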

Enterococcus faecalis = assay: Antibacterial activity against Enterococcus faecalis ATCC 29212 after 24 hrs by broth dilution assay; assay type: functional; conditions: ATCC 29212, 24 h
In short: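 Microdilution in brain heart infusion broth, shaken at 37 °C, about (1-5) × 10^5 cfu/mL start, DMSO ≤1% v/v with matched controls, in triplicate. OD550 read. Clear wells at 24 h were subcultured in duplicate onto brain heart infusion agar and counted after overnight incubation. MIC is the lowest concentration giving growth inhibition.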

[2] = test system: Mycolicibacterium smegmatis; assay: Antibacterial activity against Mycobacterium smegmatis ATCC 19420 after 48 hrs by broth dilution assay; assay type: functional; conditions: ATCC 19420, 48 h
In short: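 Brain heart infusion broth with 0.06% Tween 80, 37 °C on a rotary shaker, inoculum about (1-5) × 10^5 cfu/mL, DMSO ≤1% v/v with matched controls, in triplicate. OD550 monitored.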

Escherichia coli = assay: Antibacterial activity against Escherichia coli ATCC 9637 after 24 hrs by broth dilution assay; assay type: functional; conditions: ATCC 9637, 24 h; in short: as §1
Proteus mirabilis = assay: Antibacterial activity against Proteus mirabilis CECT 170 after 24 hrs by broth dilution assay; assay type: functional; conditions: CECT 170, 24 h; in short: as §1
Pseudomonas aeruginosa = assay: Antibacterial activity against Pseudomonas aeruginosa AK958 after 24 hrs by broth dilution assay; assay type: functional; conditions: AK958, 24 h; in short: as §1
Salmonella = assay: Antibacterial activity against Salmonella CECT 4569 after 24 hrs by broth dilution assay; assay type: functional; conditions: CECT 4569, 24 h; in short: as §1
HeLa [3] = assay: Cytotoxicity against human HeLa cells at lag phase of growth after 48 hrs by MTT assay; assay type: functional, cell-based
In short: (§2)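 Monolayers grown in DMEM with 5% fetal calf serum and penicillin-streptomycin at 37 °C, 5% CO2. 2×10^4 cells/well in lag or log phase were exposed for 48 h to a concentration series of compounds predissolved in DMSO. MTT formazan was dissolved in DMSO and read at 550 nm. IC50 taken from the curve; three independent experiments.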

HeLa [4] = assay: Cytotoxicity against human HeLa cells at exponential phase of growth after 48 hrs by MTT assay; assay type: functional, cell-based; in short: as §2
HEp-2 [5] = assay: Cytotoxicity against human Hep2 cells at lag phase of growth after 48 hrs by MTT assay; assay type: functional, cell-based; in short: as §2
HEp-2 [6] = assay: Cytotoxicity against human Hep2 cells at exponential phase of growth after 48 hrs by MTT assay; assay type: functional, cell-based; in short: as §2
A549 [7] = assay: Cytotoxicity against human A549 cells at lag phase of growth after 48 hrs by MTT assay; assay type: functional, cell-based; in short: as §2
A549 [8] = assay: Cytotoxicity against human A549 cells at exponential phase of growth after 48 hrs by MTT assay; assay type: functional, cell-based; in short: as §2
MCF7 [9] = assay: Cytotoxicity against human MCF7 cells at lag phase of growth after 48 hrs by MTT assay; assay type: functional, cell-based; in short: as §2
MCF7 [10] = assay: Cytotoxicity against human […] cells at exponential phase of growth after 48 hrs by MTT assay; assay type: functional, cell-based; in short: as §2
Vero [11] = assay: Cytotoxicity against african green monkey Vero cells at lag phase of growth after 48 hrs by MTT assay; assay type: cell-based, Chlorocebus sabaeus; in short: as §2
Vero [12] = assay: Cytotoxicity against african green monkey Vero cells at exponential phase of growth after 48 hrs by MTT assay; assay type: cell-based, Chlorocebus sabaeus; in short: as §2
[13] = Homo sapiens, HeLa, 48 h, read-out: IC50
[14] = Homo sapiens, A549, 48 h, read-out: IC50
[15] = Homo sapiens, MCF7, 48 h, read-out: IC50
[16] = Chlorocebus sabaeus, Vero, 48 h, read-out: IC50
[17] = Homo sapiens, HEp-2, 48 h, read-out: IC50

Row | MIC (Staphylococcus aureus) [µg/mL] | MIC [1] [µg/mL] | MIC (Bacillus subtilis) [µg/mL] | MIC (Bacillus cereus) [µg/mL] | MIC (Candida albicans) [µg/mL] | MIC (Enterococcus faecalis) [µg/mL] | MIC [2] [µg/mL] | MIC (Escherichia coli) [µg/mL] | MIC (Proteus mirabilis) [µg/mL] | MIC (Pseudomonas aeruginosa) [µg/mL] | MIC (Salmonella) [µg/mL] | Compound | IC50 (HeLa [3]; [13]) [µM] | IC50 (HeLa [4]; [13]) [µM] | IC50 (A549 [7]; [14]) [µM] | IC50 (A549 [8]; [14]) [µM] | IC50 (MCF7 [9]; [15]) [µM] | IC50 (MCF7 [10]; [15]) [µM] | IC50 (Vero [11]; [16]) [µM] | IC50 (Vero [12]; [16]) [µM] | also measured
1 | > 40 | > 40 | 20 (≈ 45.8 µM) | 10 (≈ 22.9 µM) | > 40 | > 40 | > 40 | > 40 | > 40 | > 40 | > 40 | CC(C)c1cc2c(c(O)c1O)[C@@]13CCCC(C)(C)[C@@H]1[C@H](OC3=O)[C@@H]2OCc1ccccc1 | – | – | – | – | – | – | – | – | IC50 (HeLa [3]; hela): Not Active; IC50 (HeLa [4]; hela): Not Active; IC50 (HEp-2 [5]; hep-2): Not Active; IC50 (HEp-2 [6]; hep-2): Not Active; IC50 (A549 [7]; a549): Not Active; IC50 (A549 [8]; a549): Not Active; IC50 (MCF7 [9]; mcf7): Not Active; IC50 (MCF7 [10]; mcf7): Not Active; IC50 (Vero [11]; vero): Not Active; IC50 (Vero [12]; vero): Not Active
2 | > 40 | 20 (≈ 55.5 µM) | 20 (≈ 55.5 µM) | 20 (≈ 55.5 µM) | > 40 | > 40 | > 40 | > 40 | > 40 | > 40 | > 40 | CO[C@@H]1c2cc(C(C)C)c(O)c(O)c2[C@@]23CCCC(C)(C)[C@@H]2[C@@H]1OC3=O | 40.8 | > 60 | 35.6 | 50.8 | 23.3 | 41.1 | 36.7 | 33.9 | –
3 | > 40 | 20 (≈ 55.5 µM) | > 40 | 20 (≈ 55.5 µM) | > 40 | > 40 | > 40 | > 40 | > 40 | > 40 | > 40 | CO[C@H]1c2cc(C(C)C)c(O)c(O)c2[C@@]23CCCC(C)(C)[C@@H]2[C@@H]1OC3=O | 42.2 | > 60 | 42.5 | > 60 | 37.5 | 55.6 | 42.2 | 47.2 | –
4 | 25 (≈ 75.7 µM) | 5 (≈ 15.1 µM) | 4 (≈ 12.1 µM) | 5 (≈ 15.1 µM) | 20 (≈ 60.5 µM) | > 40 | > 40 | > 40 | > 40 | > 40 | > 40 | CC(C)c1cc2c(c(O)c1O)[C@@]13CCCC(C)(C)[C@@H]1C[C@@H]2OC3=O [CARNOSOL] | 43.9 | > 60 | > 60 | 47 | 40.9 | 44.5 | > 60 | 51.5 | –
5 | 40 (≈ 115 µM) | 20 (≈ 57.7 µM) | 30 (≈ 86.6 µM) | 20 (≈ 57.7 µM) | > 40 | > 40 | > 40 | > 40 | > 40 | > 40 | > 40 | CC(C)c1cc2c(c(O)c1O)[C@@]13CCCC(C)(C)[C@@H]1[C@@H](O)[C@@H]2OC3=O [ISOROSMANOL] | > 60 | > 60 | > 60 | 46 | 54.3 | 36.1 | > 60 | > 60 | –
6 | 20 (≈ 57.7 µM) | 10 (≈ 28.9 µM) | 10 (≈ 28.9 µM) | 20 (≈ 57.7 µM) | > 40 | > 40 | – | > 40 | > 40 | > 40 | > 40 | CC(C)c1cc2c(c(O)c1O)[C@@]13CCCC(C)(C)[C@@H]1[C@H](OC3=O)[C@H]2O [ROSMANOL] | 20.2 | 51.4 | 43.4 | 27.7 | 17.1 | 15.3 | 19.9 | 36.4 | –
7 | 40 (≈ 112 µM) | > 40 | 20 (≈ 55.8 µM) | 20 (≈ 55.8 µM) | > 40 | > 40 | > 40 | > 40 | > 40 | > 40 | > 40 | CO[C@H]1C2=C(C(=O)C(=O)C(C(C)C)=C2)[C@@]23CCCC(C)(C)[C@@H]2[C@@H]1OC3=O [ROSMAQUINONE B] | 36 | 33.8 | > 60 | 25.4 | 43.3 | 22.1 | > 60 | > 60 | IC50 (HEp-2 [5]; [17]): 42.5 µM; IC50 (HEp-2 [6]; [17]): > 60 µM
8 | 20 (≈ 58.1 µM) | 40 (≈ 116 µM) | 8 (≈ 23.2 µM) | 10 (≈ 29 µM) | > 40 | > 40 | > 40 | > 40 | > 40 | > 40 | > 40 | CC(C)C1=CC2=C(C(=O)C1=O)[C@@]13CCCC(C)(C)[C@@H]1[C@H](OC3=O)[C@H]2O [ROSMAQUINONE] | > 60 | > 60 | > 60 | 28.8 | 39.5 | > 60 | > 60 | > 60 | –
9 | 20 (≈ 60.9 µM) | 40 (≈ 122 µM) | 10 (≈ 30.4 µM) | 10 (≈ 30.4 µM) | > 40 | > 40 | > 40 | > 40 | > 40 | > 40 | > 40 | CC(C)C1=CC2=C[C@H]3OC(=O)[C@@]4(CCCC(C)(C)[C@H]34)C2=C(O)C1=O [SAGEQUINONE METHIDE A] | 14 | 9.5 | > 60 | 26.5 | 46 | 26.8 | > 60 | > 60 | IC50 (HEp-2 [5]; [17]): 32 µM; IC50 (HEp-2 [6]; [17]): 19.2 µM
